# Compound activity deposited in PubChem by Johns Hopkins Ion Channel Center.
# RGS4 pot – RGS4 potentiators or activators, primary screen, cell-based, HEK293 M3R inducible RGS4, calcium flux | B-score at 10 µM | AID 463111, 2010 | 0.92% of 310,000 active | carbachol calcium flux Fluo4; active compounds read low;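 active = B-score of the integrated calcium signal more than 4 SD below the library mean, with starting fluorescence not abnormally high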;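 note: negative B-score means reduced calcium response which marks RGS4 activation or potentiation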
#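 Material: M3R-expressing HEK293 line, RGS4 induced by doxycycline | Schedule: Overnight RGS4 induction, 30 min dye load 37 °C, 20 min compound RT | Measured by: Fluo4 fluorescence kinetic imaging of calcium | Read-out: Integrated calcium ratio converted to B score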
# RGS4 block – RGS4 inhibitors, primary screen, cell-based, HEK293 M3R inducible RGS4, calcium flux. Fluo-4 calcium flux; active compounds read high; triggered by carbachol at its EC20. B-score at 10 µM. 0.45% of 310,000 active;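 active = B-score, a plate-corrected calcium signal, over three deviations above library mean, with baseline fluorescence within five deviations of library mean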;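 note: RGS4 expression induced by doxycycline in cells with stable M3 receptor; B-score is computed from the integrated fluorescence ratio over baseline after carbachol; higher B-score means a larger calcium signal and so more RGS4 inhibition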
# Target sequence (P49798 whole entry, looked up): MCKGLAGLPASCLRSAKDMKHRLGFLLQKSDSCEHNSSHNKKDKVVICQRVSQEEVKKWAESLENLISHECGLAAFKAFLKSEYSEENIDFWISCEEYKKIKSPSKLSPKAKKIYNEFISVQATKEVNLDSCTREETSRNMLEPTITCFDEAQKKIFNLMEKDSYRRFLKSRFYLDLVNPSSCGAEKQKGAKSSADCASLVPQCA
# MrgX1 antagonist – antagonists of human MrgX1 receptor, primary screen, HEK293 cells, Fluo-4 calcium flux; BAM8-22 antagonism; active compounds read low; Mas-related G-protein coupled receptor member X1 (Homo sapiens), Q96LB2; 1.3% of 310,000 active; AID 588676, 2011; B-score at 10 µM;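 active = calcium-response B-score plate-corrected more than 3 library SD below zero, starting fluorescence within 5 deviations, no agonist response on first addition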;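 note: peak minus trough fluorescence over baseline after final BAM8-22 challenge near maximal dose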
# Target sequence (Q96LB2 whole entry, looked up): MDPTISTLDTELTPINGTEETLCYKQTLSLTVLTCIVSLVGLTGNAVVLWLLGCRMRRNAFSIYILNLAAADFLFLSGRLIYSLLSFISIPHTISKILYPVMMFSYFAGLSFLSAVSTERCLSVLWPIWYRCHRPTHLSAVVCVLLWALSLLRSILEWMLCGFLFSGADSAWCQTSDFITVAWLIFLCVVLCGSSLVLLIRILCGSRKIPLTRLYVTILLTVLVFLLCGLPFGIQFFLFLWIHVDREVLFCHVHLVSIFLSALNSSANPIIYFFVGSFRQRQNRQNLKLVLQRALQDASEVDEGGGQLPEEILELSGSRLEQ
# MrgX1 ag – agonists of human MrgX1 receptor, primary screen, HEK293 cells, Fluo-4 calcium flux. Fluo-4 calcium fluorescence, agonist mode; active compounds read high. B-score at 10 µM. 0.44% of 310,000 active;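 active = calcium response B-score plate-corrected fluorescence ratio at least 3 library SD, with starting fluorescence B-score inside 5 SD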
#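 Assay system: MrgX1-expressing HEK293 cells / Amount: fifteen thousand cells per well / Doses: test compound in the initial addition of three / Timing: cells plated overnight, dye loaded 0.5 h 37 °C, 0.5 h room temperature / Technique: kinetic calcium dye fluorescence, Fluo-4 NW / Control set: positive and negative controls per plate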
# MrgX1 PAM – positive allosteric modulators of MrgX1, primary screen, HEK293 cells, Fluo-4 calcium flux | Mas-related G-protein coupled receptor member X1 (Homo sapiens), Q96LB2 | FDSS; active compounds read high | B-score at 10 µM | 0.63% of 310,000 active;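 active = plate-corrected calcium response at least 3 library SD above typical, normal starting fluorescence, not activating the receptor alone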;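 note: compound read alongside a low EC10 to EC30 dose of BAM8-22 agonist; peak minus trough fluorescence over baseline measured at the second addition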
# MrgX1 antag conf – MrgX1 receptor antagonists, duplicate retest, confirmation, HEK293 cells, Fluo-4 calcium flux; shares compounds with MrgX1 antagonist; BAM8-22 calcium flux; active compounds read low; remaining BAM8-22 calcium response % of control (active compounds read low), % at 10 µM; 19% of 2,300 active; AID 602420, 2012;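 active = remaining agonist calcium response no higher than 100% minus 3 SD of agonist-only control wells, with starting fluorescence near control levels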;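 note: agonist BAM8-22 given at a near maximal EC90 to ECmax level; peak minus minimum fluorescence divided by baseline after agonist addition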
# HEK293 Ca flux – nonspecific calcium signal in parental HEK293, confirmation, counter-screen for MrgX1 antagonist project, parental HEK293 cells, Fluo-4 calcium flux; shares compounds with MrgX1 antagonist; Fluo-4 calcium fluorescence, FDSS; fluorescence ratio F(max-min)/F0 at 10 µM; 2% of 4,000 active; AID 624111, 2012;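 active = duplicate-averaged calcium fluorescence ratio at least three times the standard deviation of buffer wells, a nonspecific response in parental cells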
# HEK293 Ca counter – calcium response in parental HEK293 cells, primary screen, counter-screen for MrgX1 allosteric activator project, cell-based, Fluo-4 calcium flux, duplicate; 0.4% of 4,000 active; fluorescence ratio F(max-min)/F0 at 10 µM; Fluo-4 fluorescence ratio; active compounds read high; shares compounds with MrgX1 antagonist;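 active = calcium fluorescence ratio, averaged over duplicates, at least 3 SD of the buffer-well ratio, meaning a nonspecific response in receptor-free cells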;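 note: untransfected parental HEK293 lacking MrgX1 used as counterscreen for MrgX1 allosteric activators; fluorescence change taken during the second addition on a kinetic imager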
# HEK293 Ca cntr2 – calcium response in parental HEK293 cells, primary screen, counter-screen for MrgX1 agonist project, cell-based, Fluo-4 calcium flux, duplicate, agonist mode; AID 624115, 2012; Fluo-4 calcium fluorescence (FDSS); active compounds read high; 8.7% of 4,000 active; shares compounds with MrgX1 antagonist; fluorescence ratio F(max-min)/F0 at 10 µM;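 active = calcium fluorescence ratio at least three times the spread of buffer wells, meaning a non-specific response in parental cells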
# Hits are given with their value; - = inactive; . = not tested or not shown. Shown are actives, neighbours in structure and some others; about 3.5% of the full set was active somewhere.
SMILES,RGS4 pot,RGS4 block,MrgX1 antagonist,MrgX1 ag,MrgX1 PAM,MrgX1 antag conf,HEK293 Ca flux,HEK293 Ca counter,HEK293 Ca cntr2
Cc1cc2[nH]c(=O)c(=O)[nH]c2cc1S(=O)(=O)N1CCC(C)CC1,-,-,-,-,-,.,.,.,.
CCOc1ccc2c(c1)C(NC(C)=O)C(=O)N2CCN1CCOCC1 (stereo not given),-,-,-12,-,-,-,-,-,-
Cc1ccc(Nc2nc3ccccc3c(=O)s2)cc1,-,-,-7.3,-,-,-,-,-,-
Cc1ccc(S(=O)(=O)NCCC(=O)N2CCCCCCC2)cc1C,-,-,-4.7,-,-,-,-,-,-
Cc1oc2c(CN(C)C)c(O)ccc2c(=O)c1-c1ccc2ccccc2n1,-,-,-8.6,-,-,-,-,-,-
COC(=O)c1c(NC(=O)c2ccco2)sc(C)c1C,-,-,-7.7,-,-,81%,-,-,-
O=C1c2ccccc2-c2onc3ccc(Oc4ccccc4)c1c23,-,-,-7.4,-,-,74%,-,-,-
Cc1ccc2c(C(=O)CN3CCN(c4ccccc4)CC3)c(C)[nH]c2c1,-,-,-7.3,-,-,-,-,-,-
CN(CCO)c1c2c(nc3cc(-c4cccc(F)c4)nn13)CCCC2,-,-,-9.6,-,-,-,-,-,-
C/C(=N\OCC(=O)OC(C)C(=O)Nc1ccc(C(N)=O)cc1)c1ccc2c(c1)OCO2 (stereo not given),-,-,-,-,-,.,.,.,.
Cc1cccc(C)c1NC(=O)C1NC(=O)CC1c1ccccc1 (stereo not given),-,-,-9.5,-,-,-,-,-,-
Cc1ccc(N2CCC(N3CCN(C)C(CCO)C3)CC2)cc1 (stereo not given),-,-,-5,-,-,-,-,-,-
COc1cc(NC(=O)CC(C)C)ccc1NC(=O)c1ccco1,-,-,-5.2,-,-,-,-,-,-
COc1cc([N+](=O)[O-])cc(/C=N/NC(=O)c2cc(C)nc3ccccc23)c1O,-,-,-,-,-,.,.,.,.
O=C(CSc1nc2ccccc2c(=O)n1-c1ccc(OC(F)F)cc1)NCc1cccs1,-,-,-,-,-,.,.,.,.
CNC(=O)c1c(I)c(C(=O)NCC(=O)Nc2c(I)c(C(=O)O)c(I)c(C(=O)NCCO)c2I)c(I)c(N(C)C(C)=O)c1I,.,.,-,-,-,.,.,.,.
COc1ccc(F)cc1Cn1nc(C(=O)O)c2ccccc2c1=O,-,-,-,-,-,.,.,.,.
COc1ccc(Cc2cnc(N)s2)cc1,-,-,-11.9,-,-,79.4%,-,-,-
CCN(CC)CCN(C(=O)c1ccc2c(c1)CCCC2)c1nc2ccc(C)cc2s1,-,-,-,-,-,.,.,.,.
O=C(CN1C2CCC1CC(NC(=O)NC1CCCCC1)C2)NC1CC1 (stereo not given),-,-,-5.5,-,-,-,-,-,-
COc1cccc(C(=O)Nc2cc(-c3cn4cccnc4n3)ccc2C)c1,-,-,-,-,-,.,.,.,.
CCOC(=O)c1sc(NC(=O)c2ccc(C)o2)nc1C,-,-,-8,-,-,-,-,-,-
O=C(Cn1cc2c(n1)CCCC2)N1CCOCC1,-,-,-5.4,-,-,-,-,-,-
